Laboratory results published in PubChem BioAssay AID493176 (Broad Institute, 2011).
Results filed as inconclusive are left out. Calls of active or inactive are those of the source.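 The calls were made as follows: active = every replicate test active, with falling luminescence and half-maximal potency within ten times the top tested dose; inconclusive = tests disagree, or partial flat loss or unreliable fit; inactive = all tests inactive, flat or rising signal or weak potency.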

Columns and labels:
[1] = tested on: HMLE_shECad viability, CellTiter-Glo luminescence, 72 h; assay: viability loss in HMLE_shECad cells – cell-based, CellTiter-Glo luminescence, dry powder, set 3, dose response (AID 493176)
Summary of the method: (§1)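 Test system: E-cadherin-knockdown HMLE cells (HMLE_shECad), CSC-like / Input: 2000 cells/well / Buffer or medium: serum-free CSC medium / Dosing: compounds delivered by pin transfer / Schedule: ≥4 h adherence, ~70-74 h compound exposure, 37 °C, 5% CO2 / Signal: CellTiter-Glo luminescent signal / Evaluation: cell viability derived from luminescence signal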

[2] = as above; settings: HMLE_shECad viability, CellTiter-Glo luminescence, 72 h; at 19.5 µM (top of the series)
Summary of the method: as §1

| Compound | AC50 [1] | activity change, negative = inhibition [2] |
| --- | --- | --- |
| CCN1C(=O)/C(=C\N2CCN(c3cccc(Cl)c3)CC2)SC1=S | 4.92 µM |  |
| Cc1onc(-c2ccccc2)c1C(=O)Nc1sc2c(c1C#N)CCC(C)C2 (stereo unspecified) | 7.81 µM |  |
| Cc1csc(NC(=O)c2ccc(COc3ccccc3)o2)n1 | 12.3 µM |  |
| O=C(c1ccccc1)c1coc2ccc(O)c(Br)c12 |  | 1.46% (inactive) |
| CC(C)CC(=O)NC(NC(=S)Nc1sc2c(c1C#N)CCCC2)C(Cl)(Cl)Cl (stereo unspecified) | 0.619 µM |  |
| C/C(=N\NC(=O)c1cc(-c2cccc([N+](=O)[O-])c2)n[nH]1)c1ccccc1O | 8.72 µM |  |
| O=C(COc1ccc(Cl)cc1Cl)N/N=C/c1ccc[nH]1 | 5.91 µM |  |
| O=C(Nc1ccccc1N1CCCC1)c1cccc(-c2cc3ccccc3oc2=O)c1 | 10 µM |  |
| CC(C)(C)c1ccc2c(c1)OC(C(=O)NN=Cc1ccc[nH]1)CO2 (mixture of isomers) | 2.21 µM |  |
| CC(=O)c1cccc(NS(=O)(=O)c2cc(-c3cnc(C4CC4)o3)ccc2C)c1 | 1.02 µM |  |
| CN(c1ccccc1)S(=O)(=O)c1ccc(-c2ccccc2)cc1 | 12.7 µM |  |
| Nc1cc(Cl)ccc1Oc1ccc2ccccc2c1 | 10.5 µM |  |
| CCCCCCc1cc2cc(S(=O)(=O)c3ccc(Cl)cc3)c(=O)oc2cc1O | 2.2 µM |  |
| Cc1cc(C)nc(NC(=O)/C=C/c2cccs2)c1 | 5.95 µM |  |
| Cc1ccc2nc(NC(=O)c3cccc(-c4cc5ccccc5oc4=O)c3)sc2c1 | 5.37 µM |  |
| CC(C)c1ccc(/C=C/C(=O)NC2=NCCS2)cc1 | 7.96 µM |  |
